PubChem BioAssay AID2298 (NMMLSC, 2010)

Each molecule was assayed against Regulator of G-protein signaling 16 (Homo sapiens) (UniProt O15492) (assay: RGS16-Galphao binding modulators, SAR follow-up, biochemical, multiplexed bead flow cytometry, SAR compounds (AID 2298)). Conditions: bead-based flow cytometry, AF488-Galphao binding to RGS16.
Summary of the method: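 System: Bead-immobilised biotinylated RGS16, multiplexed bead sets / Medium: HEPES buffer with Lubrol and BSA, pH 8.0 / Compound dosing: Nine-point threefold dilution series of compound / Incubation: Bead–Galphao binding incubation 30–90 min, room temperature / Detection: high-throughput flow cytometry, bead-gated median green (FL1) fluorescence / Repeats: duplicates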

Chain of Regulator of G-protein signaling 16 (Homo sapiens) (O15492 whole entry, looked up): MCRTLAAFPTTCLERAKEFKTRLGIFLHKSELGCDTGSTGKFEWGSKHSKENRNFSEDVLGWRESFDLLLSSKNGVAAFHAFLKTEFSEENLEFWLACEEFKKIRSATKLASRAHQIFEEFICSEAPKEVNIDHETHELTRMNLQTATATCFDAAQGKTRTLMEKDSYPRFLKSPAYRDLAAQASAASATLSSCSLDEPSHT

`NS(=O)(=O)c1ccc(N/N=C/c2ccc(O)c(O)c2O)c([N+](=O)[O-])c1` showed an EC50 of 29 nM.

Same assay, conditions: bead-based flow cytometry, AF488-Galphao binding to RGS16; measured here: Ki derived from EC50, inhibitors

First: O=c1c2ccccc2sn1-c1ccc(S(=O)(=O)N2CCCC2)cc1
Second: CC1(C)OC(=O)C(=Cc2ccc(-c3ccc(S(N)(=O)=O)cc3)o2)C(=O)O1
The Ki of the first is 140-fold lower: 20 nM for the first, 2840 nM for the second.

Going from `NS(=O)(=O)c1ccc(N/N=C/c2ccc(O)c(O)c2O)c([N+](=O)[O-])c1` to `CCN(CC)S(=O)(=O)c1cccc(C(=O)N/N=C/c2ccc(O)c(O)c2O)c1`, the Ki rises from 20 nM to 480 nM (24-fold). The first binds more tightly here.

First: COC(=O)CCC(=O)Nc1sc(C)c(C)c1C(N)=O
Second: CCOC(=O)c1sc(NC(=O)CSc2nnc(Cc3ccccc3)o2)c(C#N)c1C
The Ki of the first is 2-fold higher: 1140 nM for the first, 580 nM for the second.

First: CCN(CC)S(=O)(=O)c1cccc(-c2n[nH]c(=S)n2/N=C/c2ccc(C(=O)OC)cc2)c1
Second: Cc1[nH]n(-c2ccccc2)c(=S)c1C=Nc1cccc([N+](=O)[O-])c1
The Ki of the first is 19-fold higher: 760 nM for the first, 40 nM for the second. The second binds more tightly here.

Compared with `CC(NC(=O)c1sc2cc([N+](=O)[O-])ccc2c1Cl)C(C)(C)C` (centres undefined), `O=C(NCCCN1CCOCC1)c1sc2cc([N+](=O)[O-])ccc2c1Cl` is 1.6-fold higher in Ki: 170 nM for the first, 270 nM for the second.

First: CCC(=O)NC(c1ccc(C)cc1)c1cc([N+](=O)[O-])c2cccnc2c1O (centres undefined)
Second: CC(=O)OCCCNc1cc(Sc2nc3ccccc3s2)c2nonc2c1[N+](=O)[O-]
The Ki of the first is 19-fold higher: 4240 nM for the first, 220 nM for the second.

Compared with `Cc1[nH]n(-c2ccccc2)c(=S)c1C=NCCCN=Cc1c(C)[nH]n(-c2ccccc2)c1=S`, `O=C(COc1ccccc1C(=O)N/N=C/c1ccc(O)c(O)c1)N/N=C/c1ccc(O)c(O)c1` is 3.7-fold lower in Ki: 330 nM for the first, 90 nM for the second. The second binds more tightly here.

Going from `CCN=c1scc(C)n1/N=C/c1ccc(O)c(O)c1O` to `CN=c1scc(C)n1/N=C/c1ccc(O)c(O)c1O`, the Ki falls from 850 nM to 410 nM (2.1-fold).

`COc1ccc(C2=CC(=O)C=CC2=O)cc1` and `Cc1cccc(N2CCN(C(=O)Cn3sc4nc(C)cc(C)c4c3=O)CC2C)c1` (centres undefined) are within 1.5-fold of each other in Ki: 120 nM for the first, 90 nM for the second.

Going from `Cc1cc(Cl)ccc1N=c1ssnc1Cl` to `Cc1cccc(N2CCN(C(=O)COc3nsc4nc(C)cc(C)c34)CC2C)c1` (centres undefined), the Ki rises from 40 nM to 1160 nM (29-fold). The first binds more tightly here.

Compared with `O=C1C(Cl)=C(N2CCCCC2)C(=O)C(Cl)=C1c1cnc(N2CCCCC2)s1`, `CN1CCN(C2=C(Cl)C(=O)C(c3cnc(N4CCCCC4)s3)=C(Cl)C2=O)CC1` is 5-fold lower in Ki: 100 nM for the first, 20 nM for the second. The second binds more tightly here.

With `O=C(Cc1csc(N2CCOCC2)n1)N/N=C/c1ccc(O)c(O)c1O` the Ki was 670 nM.
